This note sets out measurements from ChEMBL document CHEMBL1926594, “Molecular modeling studies, synthesis, configurational stability and biological activity of 8-chloro-2,3,5,6-tetrahydro-3,6-dimethyl-pyrrolo[1,2,3-de]-1,2,4-benzothiadiazine 1,1-dioxide” (Bioorg Med Chem, 2011).

The test system of data set [1] is DIV7-10. Kind of data set: Positive allosteric modulation activity at AMPA receptor in Sprague-Dawley rat cortical neuronal DIV7-10 cells assessed as increase in kainate induced currents at 100 uM by patch clamp electrophysiological method. In kind it is cell-based. Summed up:
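Cortical neurons from newborn Sprague–Dawley rats: trypsin-dispersed, plated on poly-L-lysine and switched to BME/Neurobasal with B27 after 24 h, with 1 µM Ara-C added at DIV5. Whole-cell voltage-clamp at room temperature on DIV7-10 cells. Kainate-evoked currents recorded with co-application of epimeric mixture at 100 µM. Potentiation given as mean ± SE, n = 4.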
On the technique in general: The patch-clamp technique gives a direct electrical read-out from membranes.

A short description of data set [2]: Configurational stability of compound in water-acetonitrile assessed as backward rate epimerization at pH 7 using IAM column by stopped flow bidimensional recycling HPLC. In kind it is physicochemical. To be noted: artificial membrane. Summed up: (§1)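 sf-BD-rHPLC with an IAM-based reactor column. (3*,6R) epimers separated on Chiralcel OD-R at 0 °C using water/acetonitrile 50:50 (v/v). Trapped epimer interconverts at 37.5 °C in chloroacetate buffer pH 2.20 or phosphate buffer pH 7.00 (ionic strength 0.01), then is re-separated at 0 °C, n = 4. Forward, backward and equilibrium rate constants derived from peak areas.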

Data set [3] is described as follows: Configurational stability of compound in water-acetonitrile assessed as backward rate equilibrium epimerization at pH 2.2 using IAM column by stopped flow bidimensional recycling HPLC. As to conditions: artificial membrane. It counts as physicochemical. Summed up:
as §1

Data set [4] can be described thus: Configurational stability of compound assessed as half life using IAM column by stopped flow bidimensional recycling HPLC. It counts as physicochemical. As to conditions: IAM column (stationary phase). Summed up:
as §1

Data set [5] in a line: Configurational stability of compound in water-acetonitrile assessed as backward rate equilibrium epimerization at pH 7 using C-8 column by stopped flow bidimensional recycling HPLC. In kind it is physicochemical. To be noted: buffer. The essentials: (§2)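 Stopped-flow bidimensional recycling HPLC on the (3*,6R) epimeric mixture. Epimers separated on Chiralcel OD-R at 0 °C with water/acetonitrile 50:50 (v/v). One epimer is trapped on a Supelcosil LC-8 (C8) reactor column and epimerizes at 37.5 °C in chloroacetate buffer pH 2.20 or phosphate buffer pH 7.00 (ionic strength 0.01). Column recooled to 0 °C, epimers re-separated, n = 4. Rate constants from first-order reversible kinetics.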

Data set [6] can be described thus: Configurational stability of compound in water-acetonitrile assessed as forward rate equilibrium epimerization at pH 2.2 using C-8 column by stopped flow bidimensional recycling HPLC. As to conditions: buffer. It counts as physicochemical. Summed up: as §2
Data set [7] can be described thus: Configurational stability of compound in water-acetonitrile assessed as forward rate equilibrium epimerization at pH 7 using C-8 column by stopped flow bidimensional recycling HPLC. In kind it is physicochemical. To be noted: buffer. Summed up:
as §2

Data set [8] in a line: Configurational stability of compound in water-acetonitrile assessed as backward rate epimerization at 25 degC by dynamic HPLC analysis. In kind it is physicochemical. To be noted: buffer. Summed up:
(§3)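 Dynamic HPLC on the (3*,6R) epimeric mixture: isocratic Chiralcel OD-R column, water/acetonitrile 50:50 (v/v), run at temperatures of 5-37 °C. Sample at 100 μg/mL final, 20 μL injected, UV detection at 254 nm. Interconversion rate constants obtained from elution profiles by integration of the interconverting peak areas.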

A short description of data set [9]: Configurational stability of compound in water-acetonitrile assessed as forward rate equilibrium epimerization at pH 7 using IAM column by stopped flow bidimensional recycling HPLC. In kind it is physicochemical. To be noted: artificial membrane. Summed up: as §1
The nature of data set [10]: Configurational stability of compound in water-acetonitrile assessed as forward rate epimerization at pH 7 using IAM column by stopped flow bidimensional recycling HPLC. To be noted: artificial membrane. It counts as physicochemical. The essentials:
as §1

Data set [11] in a line: Configurational stability of compound in water-acetonitrile assessed as forward rate epimerization at pH 2.2 using IAM column by stopped flow bidimensional recycling HPLC. In kind it is physicochemical. As to conditions: artificial membrane. Summed up:
as §1

A short description of data set [12]: Configurational stability of compound in water-acetonitrile assessed as backward rate epimerization at pH 2.2 using IAM column by stopped flow bidimensional recycling HPLC. To be noted: artificial membrane. It counts as physicochemical. Summed up: as §1
Data set [13] can be described thus: Configurational stability of compound in water-acetonitrile assessed as forward rate equilibrium epimerization at pH 2.2 using IAM column by stopped flow bidimensional recycling HPLC. As to conditions: artificial membrane. It counts as physicochemical. The essentials: as §1
Data set [14] in a line: Configurational stability of compound in water-acetonitrile assessed as backward rate equilibrium epimerization at pH 7 using IAM column by stopped flow bidimensional recycling HPLC. It counts as physicochemical. As to conditions: artificial membrane. The essentials: as §1
The nature of data set [15]: Configurational stability of compound in water-acetonitrile assessed as backward rate epimerization at 37 degC by dynamic HPLC analysis. It counts as physicochemical. As to conditions: buffer. Summed up: as §3
A short description of data set [16]: Configurational stability of compound in water-acetonitrile assessed as forward rate epimerization at 25 degC by dynamic HPLC analysis. It counts as physicochemical. To be noted: buffer. The essentials:
as §3

Data set [17] in a line: Configurational stability of compound in water-acetonitrile assessed as forward equilibrium rate epimerization at 25 degC by dynamic HPLC analysis. In kind it is physicochemical. To be noted: buffer. Summed up: as §3
A short description of data set [18]: Configurational stability of compound in water-acetonitrile assessed as forward equilibrium rate epimerization at 37 degC by dynamic HPLC analysis. To be noted: buffer. It counts as physicochemical. The essentials:
as §3

A short description of data set [19]: Configurational stability of compound in water-acetonitrile assessed as backward rate epimerization at 5 degC by dynamic HPLC analysis. To be noted: buffer. It counts as physicochemical. The essentials: as §3
Data set [20] can be described thus: Configurational stability of compound assessed as half life using C-8 column by stopped flow bidimensional recycling HPLC. It counts as physicochemical. As to conditions: C-8 column (stationary phase). Summed up:
as §2

Data set [21] in a line: Configurational stability of compound in water-acetonitrile assessed as forward rate epimerization at 37 degC by dynamic HPLC analysis. In kind it is physicochemical. To be noted: buffer. Summed up:
as §3

The nature of data set [22]: Configurational stability of compound in water-acetonitrile assessed as forward rate epimerization at pH 2.2 using C-8 column by stopped flow bidimensional recycling HPLC. In kind it is physicochemical. To be noted: buffer. The essentials:
as §2

The nature of data set [23]: Configurational stability of compound in water-acetonitrile assessed as forward equilibrium rate epimerization at 5 degC by dynamic HPLC analysis. As to conditions: buffer. In kind it is physicochemical. The essentials: as §3
A short description of data set [24]: Configurational stability of compound in water-acetonitrile assessed as backward rate equilibrium epimerization at pH 2.2 using C-8 column by stopped flow bidimensional recycling HPLC. In kind it is physicochemical. As to conditions: buffer. Summed up:
as §2

The nature of data set [25]: Configurational stability of compound in water-acetonitrile assessed as forward rate epimerization at 5 degC by dynamic HPLC analysis. It counts as physicochemical. To be noted: buffer. Summed up:
as §3

Data set [26] is described as follows: Configurational stability of compound in water-acetonitrile assessed as forward rate epimerization at pH 7 using C-8 column by stopped flow bidimensional recycling HPLC. In kind it is physicochemical. As to conditions: buffer. Summed up: as §2
Data set [27] is described as follows: Configurational stability of compound in water-acetonitrile assessed as backward rate epimerization at pH 7 using C-8 column by stopped flow bidimensional recycling HPLC. In kind it is physicochemical. As to conditions: buffer. The essentials: as §2
Data set [28] in a line: Configurational stability of compound in water-acetonitrile assessed as backward rate epimerization at pH 2.2 using C-8 column by stopped flow bidimensional recycling HPLC. In kind it is physicochemical. To be noted: buffer. Summed up: as §2
A short description of data set [29]: Chemical stability of compound assessed as compound hydrolysis at pH 2.2 at 37.5 degC after 90 mins. In kind it is physicochemical. As to conditions: buffer, pH 2.2, 1.5 h. Summed up:
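(3*,6R) epimeric mixture held on reactor column in chloroacetate buffer (ionic strength 0.01, pH 2.20) at 37.5 °C for up to 90 min. Hydrolysis checked by the sf-BD-rHPLC method: Chiralcel OD-R separative column at 0 °C, water/acetonitrile 50:50 (v/v) eluent.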

On to `CC1NS(=O)(=O)c2cc(Cl)cc3c2N1C[C@H]3C` (mixture of isomers), for which, in data set [1], the Activity is 250%.

Usually half-life stands for the time needed for the level to fall by half in the phase considered. `CC1NS(=O)(=O)c2cc(Cl)cc3c2N1C[C@@H]3C` (mixture of isomers): the K in data set [2] was determined as 2.75 ×10⁻⁴ /s; in data set [3] it was 9.63 ×10⁻⁴ /s; in [5] it was 7.77 ×10⁻⁴ /s; in data set [6] it was 6.68 ×10⁻⁴ /s; in data set [7] it was 5.9 ×10⁻⁴ /s; in [8] it was 0.76 ×10⁻⁴ /s. In addition, the K is reported as 7.2 ×10⁻⁴ /s in data set [9]; 5.3 ×10⁻⁴ /s in data set [10]; 6.68 ×10⁻⁴ /s in [11]; 3.48 ×10⁻⁴ /s in [12]; 10.7 ×10⁻⁴ /s in data set [13]; 8.93 ×10⁻⁴ /s in data set [14]. In addition, the K is given as 0.71 ×10⁻⁴ /s in [15]; 1.11 ×10⁻⁴ /s in [16]; 1.87 ×10⁻⁴ /s in data set [17]; 1.99 ×10⁻⁴ /s in data set [18]; 0.06 ×10⁻⁴ /s in data set [19]; 1.28 ×10⁻⁴ /s in data set [21]. The K stood at 4.61 ×10⁻⁴ /s in data set [22]; 0.23 ×10⁻⁴ /s in data set [23]; 6.52 ×10⁻⁴ /s in data set [24]; 0.17 ×10⁻⁴ /s in [25]; 4.49 ×10⁻⁴ /s in data set [26]; 2.34 ×10⁻⁴ /s in data set [27]. In data set [28], the K is reported as 2.26 ×10⁻⁴ /s. In addition, the half-life in data set [4] and in data set [20] was 10 min throughout. In addition, the Activity in [1] came to 112%.

Consider `CC1CN2c3c1cc(Cl)cc3S(=O)(=O)NC2C` (stereo not given), for which the Stability entry in data set [29] is recorded as “Stable”.
